TAAR1 antagonist = human TAAR1 antagonism; Q96RJ0; CHO RD-HGA16 TAAR1, Fluo-8 calcium fluorescence, antagonist; inhibition, % at 3 µM; actives 1.5% (n = 360,000);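 active = inhibition above a per-plate cutoff, the mean inhibition of test compounds on that plate plus 3 SD, cut at about 49% in these data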;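 note: 0% = DMSO plus EC80 beta-PEA response and 100% = DMSO alone without agonist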
Target sequence (Q96RJ0 whole entry, looked up): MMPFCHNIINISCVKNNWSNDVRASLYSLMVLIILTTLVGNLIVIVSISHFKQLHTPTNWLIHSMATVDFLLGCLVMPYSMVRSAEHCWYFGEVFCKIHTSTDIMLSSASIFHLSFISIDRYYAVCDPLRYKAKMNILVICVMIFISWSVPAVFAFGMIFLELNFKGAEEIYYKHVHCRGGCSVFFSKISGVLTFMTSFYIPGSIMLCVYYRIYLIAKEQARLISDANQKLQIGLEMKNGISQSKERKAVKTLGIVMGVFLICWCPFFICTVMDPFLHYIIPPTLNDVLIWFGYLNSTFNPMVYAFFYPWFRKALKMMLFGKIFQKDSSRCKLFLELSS
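Test system: hTAAR1-expressing CHO RD-HGA16 cells, Gα16-coupled; Probe or stimulus: EC80 β-phenethylamine stimulus; Compound dosing: single nominal final test compound concentration of 3 µM; Timing: 140 s kinetic read after compound, 140 s after agonist; Signal: Fluo-8 calcium-sensitive fluorescence; Measure: % inhibition of agonist calcium response; Controls: DMSO and EC80 PEA controls.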
TAAR1 ag = human TAAR1 agonism; activation, % at 3 µM; actives 0.99% (n = 360,000); Q96RJ0; AID 624467; CHO RD-HGA16 TAAR1, Fluo-8 calcium fluorescence; vehicle wells 0%, saturating PEA agonist 100%;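 active = activation above the mean activation of all test compounds in the run plus 3 SD, cut at about 38% in these data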
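Assay system – CHO-derived RD-HGA16 cells with stable Gα16 and human TAAR1 · Compound dosing – one-point dosing at 3 µM (nominal) · Incubation – 17-24 h seeding, 75 min 37 °C dye, 30 min RT · Measured by – kinetic Fluo-8 calcium fluorescence · Control set – DMSO vehicle as 0%, PEA at EC100 as 100% · Repeats – single well for each compound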
TMEM16A act = activators or potentiators of mouse TMEM16A chloride channel; Q8BHY3; HEK293 TMEM16A/YFP-H148Q/I152L, iodide quench fluorescence; stronger effect = lower value; B-score at 10 µM; actives 0.3% (n = 340,000);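 active = fluorescence-ratio B-score plate-corrected deviation score at least 3 library SD below zero, with starting fluorescence score within 5 deviations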;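 note: channel opened by trigger with iodide after compound preincubation; score built on the fluorescence ratio of max minus min over baseline; more negative score means more quench and so TMEM16A activation or potentiation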
CRFR2-BP ag = agonists of human CRF-binding protein/CRF-R2 receptor complex. HEK293 CRF-R2/CRF-BP, calcium dye fluorescence (FLIPR); percent of saturating CRF peptide response. activation, % at 13.2 µM. actives 0.46% (n = 350,000). AID 588473;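 active = activation of at least 50%, plus an integration ratio under a set limit after plate pattern correction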;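 note: plate controls were neutral control wells without compound for no effect and CRF at EC100 for full effect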
TMEM16A inh = blocks the mouse calcium-activated chloride channel TMEM16A; HEK293 TMEM16A/YFP iodide influx fluorescence, ionomycin; normalized B-score (activity score, 25-100; higher = stronger inhibition) at 10 µM; actives 1.2% (n = 310,000); AID 588511;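 active = ratio plate-corrected score three or more library SD toward inhibition, starting fluorescence score within five deviations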;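 note: score derived from kinetic fluorescence span divided by baseline fluorescence per well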
CRFBP-R2 block = blocks CRF-induced signaling of the CRF-BP/CRF-R2 complex | HEK293 CRF-R2/CRF-BP, CRF-induced calcium fluorescence | inhibition, % at 11.8 µM | actives 0.59% (n = 350,000);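 active = inhibition of the ligand-induced calcium signal above about 50% at the single tested concentration, limit read from the data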
Numbers without * were called inactive. Shown are actives, neighbours in structure and some others; about 3.9% of the full set was active somewhere.

How did Cc1ccc(S(=O)(=O)N2C(=O)CCC2C(=O)O/N=C(\N)c2cccc([N+](=O)[O-])c2)cc1 (configuration not stated) do in these assays?
TAAR1 antagonist: -15; TAAR1 ag: -1; TMEM16A act: inactive; CRFR2-BP ag: -1; TMEM16A inh: inactive; CRFBP-R2 block: 10

What do the screens show for `CCN(CC(=O)Nc1ccc(NC(C)=O)cc1)C(=O)/C=C/c1cn(-c2ccccc2)nc1-c1cccs1`?
TAAR1 antagonist: 58*; TAAR1 ag: 8; TMEM16A act: inactive; CRFR2-BP ag: 0; TMEM16A inh: inactive; CRFBP-R2 block: -15

What do the screens show for `C=CCn1c(SCC(=O)Nc2c(C)cccc2C)nnc1-c1ccncc1`?
TAAR1 antagonist: -11; TAAR1 ag: 7; TMEM16A act: inactive; CRFR2-BP ag: 2; TMEM16A inh: inactive; CRFBP-R2 block: 52*

What do the screens show for `Cc1nn(C)c(C)c1NC(=O)c1cc2nc(-c3ccco3)cc(C(F)(F)F)n2n1`?
TAAR1 antagonist: 4; TAAR1 ag: 6; TMEM16A act: inactive; CRFR2-BP ag: -3; TMEM16A inh: inactive; CRFBP-R2 block: 134*

Results for Cc1cc(NC(=O)CSc2nnc(C)n2-c2ccccc2C)no1 ?
TAAR1 antagonist: 4; TAAR1 ag: 2; TMEM16A act: inactive; CRFR2-BP ag: 0; TMEM16A inh: inactive; CRFBP-R2 block: -3

Results for C[C@H]1CCC2[C@](C)(CO)[C@@H](O)CC[C@]2(C)[C@@]12CCC(CO)(CCO)O2 (some centres not stated) ?
TAAR1 antagonist: 0; TAAR1 ag: 2; TMEM16A act: inactive; CRFR2-BP ag: 0; TMEM16A inh: inactive; CRFBP-R2 block: -7

What do the screens show for `NC(CCc1ccccc1)c1csc(Nc2ccc(C(=O)c3ccccc3)cc2)n1` (configuration not stated)?
TAAR1 antagonist: 34; TAAR1 ag: 41*

How did CCCCCCCCCCCCCCCC[N+](C)(C)CC do in these assays?
TAAR1 antagonist: 79*; TAAR1 ag: 32; TMEM16A act: inactive; CRFR2-BP ag: 17; TMEM16A inh: inactive; CRFBP-R2 block: 25

Results for CC1(O)c2ccccc2C(=O)N1CCc1ccccc1F (configuration not stated) ?
TAAR1 antagonist: 7; TAAR1 ag: 11; TMEM16A act: inactive; CRFR2-BP ag: -4; TMEM16A inh: inactive; CRFBP-R2 block: 59*

What do the screens show for `CCn1nc(C)c(NC(=O)Nc2cccc(Cl)c2Cl)c1C`?
TAAR1 antagonist: 13; TAAR1 ag: 3; TMEM16A act: inactive; CRFR2-BP ag: -4; TMEM16A inh: inactive; CRFBP-R2 block: 53*

Results for CCc1ccc(NC(=O)N2CCC(c3ccccc3)C2)cc1 (configuration not stated) ?
TAAR1 antagonist: -12; TAAR1 ag: 0; TMEM16A act: inactive; CRFR2-BP ag: -4; TMEM16A inh: inactive; CRFBP-R2 block: 6

Results for c1ccc2nc(-c3ccc(N4CCOCC4)cc3)ccc2c1 ?
TAAR1 antagonist: 18; TAAR1 ag: 15; TMEM16A act: inactive; CRFR2-BP ag: 3; TMEM16A inh: inactive; CRFBP-R2 block: 2

What do the screens show for `COc1cc(C(=O)NCc2nnc(SCC(=O)NCc3ccco3)o2)cc(OC)c1OC`?
TAAR1 antagonist: -12; TAAR1 ag: 0; TMEM16A act: inactive; CRFR2-BP ag: -1; TMEM16A inh: inactive; CRFBP-R2 block: -9

Results for Cc1ccc(N2CCN(S(=O)(=O)N3CCCCC3)CC2)cc1Cl ?
TAAR1 antagonist: 11; TAAR1 ag: 12; TMEM16A act: inactive; CRFR2-BP ag: 0; TMEM16A inh: inactive; CRFBP-R2 block: -43

How did CC1CC(C)(C)CC2(C1)NC(=O)N(CC(=O)OCc1ccc(Br)cc1)C2=O (configuration not stated) do in these assays?
TAAR1 antagonist: 23; TAAR1 ag: 41*; TMEM16A act: inactive; CRFR2-BP ag: 0; CRFBP-R2 block: -24

How did CCCCCc1c2c(cc(O)c1C(=O)O)OC(=O)c1c(cc(OC)cc1C(=O)CCCC)O2 do in these assays?
TMEM16A act: inactive; CRFR2-BP ag: -1; TMEM16A inh: 100*; CRFBP-R2 block: 49

Results for Cc1ccc(C)c(NC(=O)CN(C)C(=O)c2ccccc2OCc2ccccc2Cl)c1 ?
TAAR1 antagonist: 5; TAAR1 ag: 1; TMEM16A act: inactive; CRFR2-BP ag: 0; TMEM16A inh: inactive; CRFBP-R2 block: 1

How did COc1cc([N+](=O)[O-])ccc1N/C=C/C(=O)c1cccs1 do in these assays?
TAAR1 antagonist: 3; TAAR1 ag: 12; TMEM16A act: inactive; CRFR2-BP ag: 84*; TMEM16A inh: inactive; CRFBP-R2 block: -117

What do the screens show for `O=c1c([N+](=O)[O-])c(NCCN2CCCCCC2)c2ccccc2n1-c1ccccc1`?
TAAR1 antagonist: 3; TAAR1 ag: 10; TMEM16A act: inactive; CRFR2-BP ag: 1; TMEM16A inh: inactive; CRFBP-R2 block: 34

Results for COc1ccc(NC(=O)Nc2cccc3c2O[C@H](CN(C)C(=O)Nc2ccc(OC)cc2)[C@@H](C)CN([C@H](C)CO)C3=O)cc1 ?
TAAR1 antagonist: 56*; TAAR1 ag: 17; TMEM16A act: inactive; CRFR2-BP ag: -1; CRFBP-R2 block: -1

Results for Cc1ccc(-c2sc(-c3ccccc3)nc2CC(=O)Nc2ccccc2F)cc1 ?
TAAR1 antagonist: -26; TAAR1 ag: 1; TMEM16A act: inactive; CRFR2-BP ag: 128*; TMEM16A inh: inactive; CRFBP-R2 block: -195

What do the screens show for `CNC(=O)c1c(NC(=O)c2cc(-c3cc(C)c(C)cc3O)n[nH]2)sc2c1CCCC2`?
CRFR2-BP ag: 0; TMEM16A inh: inactive; CRFBP-R2 block: 46

What do the screens show for `Cc1cc(NC(=O)CSc2nnc(-c3ccc([N+](=O)[O-])cc3)o2)no1`?
TAAR1 antagonist: -12; TAAR1 ag: 3; TMEM16A act: inactive; CRFR2-BP ag: -1; TMEM16A inh: inactive; CRFBP-R2 block: 3

How did CCc1cc(C(=O)Nc2ccc(OC)nc2)sc1C do in these assays?
TAAR1 antagonist: 6; TAAR1 ag: 2; TMEM16A act: -5.1*; TMEM16A inh: inactive

Results for COC(=O)[C@]12CCCCC=C1N(Cc1ccc3c(c1)OCO3)C(=O)[C@H](CC(=O)NCc1ccc(OC)c(OC)c1)C2 ?
TAAR1 antagonist: 59*; TAAR1 ag: 14

Results for C[C@H](CO)N1C[C@H](C)[C@@H](CN(C)Cc2ccc3c(c2)OCO3)Oc2cc(Br)ccc2S1(=O)=O ?
TAAR1 antagonist: 50*; TAAR1 ag: 1; CRFR2-BP ag: 5; CRFBP-R2 block: -15

Results for O=C1CCCc2cc3c(ccc4ccccc43)cc21 ?
TAAR1 antagonist: -17; TAAR1 ag: 3; TMEM16A act: inactive; CRFR2-BP ag: 1; CRFBP-R2 block: -1
